The results in this text go back to ChEMBL document CHEMBL4622968, “Discovery of [1,2,4]triazolo[4,3-a]pyridines as potent Smoothened inhibitors targeting the Hedgehog pathway with improved antitumor activity in vivo” (Bioorg Med Chem, 2020).

The subject of assay [1] is HeLa. Briefly: Antiproliferation activity against human HeLa cells assessed as reduction in cell viability incubated for 72 hrs by MTT assay. Type of assay: functional, cell-based. The procedure, abridged:
(§1)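 MTT assay. Cells were plated overnight and exposed to a range of concentrations for 72 h. MTT was then added for 4 h and absorbance read at 570 nm. Inhibition% = [(control − compound)/(control − blank)] × 100. IC50 was fitted from the curves. Mean ± S.D. of 3–5 separate experiments. RPMI 1640 + 10% FBS; MCF10A in DMEM/F12 with 5% horse serum, EGF, hydrocortisone, insulin and cholera toxin.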
In general terms: Tetrazolium dyes change colour on reduction, which living cells bring about.

Assay [2] can be described thus: Inhibition of hedgehog pathway in mouse NIH/3T3 cells harboring GRE-Luc assessed as inhibition of SAG-induced Hh signaling pathway by dual luciferase reporter gene assay. Particulars: NIH3T3. It counts as cell-based. The procedure, abridged: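 NIH3T3 cells co-transfected with 8×3' Gli-BS-delta51-Luc II firefly reporter and pRL-TK Renilla plasmid; after 24 h treated with compounds plus SAG (pathway activator). Gli luciferase normalized to Renilla (dual-luciferase read-out); IC50 = concentration halving normalized signal; mean ± S.D. of 3–5 separate experiments.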

For assay [3], the system named is T47D. The assay is described as follows: Antiproliferation activity against human T47D cells assessed as reduction in cell viability incubated for 72 hr by MTT assay. It counts as functional, cell-based. The method, boiled down:
as §1

Assay [4] deals with AN3-CA. The assay is described as follows: Antiproliferation activity against human AN3CA cells assessed as reduction in cell viability incubated for 72 hr by MTT assay. Type of assay: functional, cell-based. The procedure, abridged: as §1
In assay [5] the test system is MDA-MB-231. The assay is described as follows: Antiproliferation activity against human MDA-MB-231 cells assessed as reduction in cell viability incubated for 72 hrs measured after 4 hrs by MTT assay. It counts as functional, cell-based. The procedure, abridged:
as §1

Assay [6] relates to A549. The assay is described as follows: Antiproliferation activity against human A549 cells assessed as reduction in cell viability incubated for 72 hrs by MTT assay. It counts as functional, cell-based. Particulars: A549, 72 h. The procedure, abridged: as §1
Assay [7] concerns MCF7. The assay is described as follows: Antiproliferation activity against human MCF7 cells assessed as reduction in cell viability incubated for 72 hrs by MTT assay. Type of assay: functional, cell-based. As to conditions: MCF7, 72 h. The procedure, abridged: as §1
Assay [8] relates to MDA-MB-468. The assay is described as follows: Antiproliferation activity against human MDA-MB-468 cells assessed as reduction in cell viability incubated for 72 hr by MTT assay. It counts as functional, cell-based. As to conditions: MDA-MB-468, 72 h. The procedure, abridged:
as §1

The test system of assay [9] is U-251. The assay is described as follows: Antiproliferation activity against human U251 cells assessed as reduction in cell viability incubated for 72 hrs by MTT assay. Type of assay: functional, cell-based. Particulars: U-251, 72 h. The procedure, abridged:
as §1

For assay [10], the target named is T1, Protein smoothened (Homo sapiens, UniProt Q99835). The assay is described as follows: Binding affinity to recombinant human Smo receptor assessed as dissociation constant at equilibrium by SPR analysis. For orientation: Surface plasmon resonance follows binding to a sensor surface in real time, without labels.
T1 sequence (Q99835 whole entry): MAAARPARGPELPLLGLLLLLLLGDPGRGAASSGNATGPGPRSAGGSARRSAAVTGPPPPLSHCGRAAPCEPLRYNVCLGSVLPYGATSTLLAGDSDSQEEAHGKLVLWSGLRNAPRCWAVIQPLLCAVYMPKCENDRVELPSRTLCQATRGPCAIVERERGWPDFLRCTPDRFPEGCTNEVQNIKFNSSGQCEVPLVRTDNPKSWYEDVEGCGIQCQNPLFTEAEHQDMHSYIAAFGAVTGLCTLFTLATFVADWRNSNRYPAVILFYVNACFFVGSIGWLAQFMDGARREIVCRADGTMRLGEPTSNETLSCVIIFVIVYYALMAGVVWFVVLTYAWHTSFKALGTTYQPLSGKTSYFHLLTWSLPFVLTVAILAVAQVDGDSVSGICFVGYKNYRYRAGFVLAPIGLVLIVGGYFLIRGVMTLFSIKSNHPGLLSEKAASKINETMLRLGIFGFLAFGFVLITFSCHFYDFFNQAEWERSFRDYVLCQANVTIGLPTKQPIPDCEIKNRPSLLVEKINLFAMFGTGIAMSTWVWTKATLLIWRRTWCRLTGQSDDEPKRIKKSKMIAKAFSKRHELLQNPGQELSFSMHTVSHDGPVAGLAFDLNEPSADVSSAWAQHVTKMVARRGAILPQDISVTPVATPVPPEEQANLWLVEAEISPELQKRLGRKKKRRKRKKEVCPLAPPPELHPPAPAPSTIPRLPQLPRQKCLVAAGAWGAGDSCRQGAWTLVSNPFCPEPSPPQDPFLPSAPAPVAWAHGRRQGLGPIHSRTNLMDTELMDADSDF
Assay [11] addresses T1, Protein smoothened. The assay is described as follows: Binding affinity to recombinant human Smo receptor assessed as association constant at equilibrium by SPR analysis.
Assay [12] deals with T1, Protein smoothened. The assay is described as follows: Binding affinity to recombinant human Smo receptor assessed as dissociation rate constant by SPR analysis. The procedure, abridged:
(§2)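 Surface plasmon resonance with recombinant Smo protein, run in PBS at a flow rate of 2 μL/s and 4 °C. Analytes were injected at 2.5, 5 and 10 μM. The chip was regenerated with 0.5% SDS:glycine-HCl pH 2.0 (1:1). ka, kd, Rmax, KA and KD came from a global fit of the sensorgrams.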

Assay [13] deals with T1, Protein smoothened. The assay is described as follows: Binding affinity to recombinant human Smo receptor assessed as maximum response at equilibrium by SPR analysis. The procedure, abridged:
as §2

For assay [14], the target named is T1, Protein smoothened. The assay is described as follows: Binding affinity to recombinant human Smo receptor assessed as association rate constant by SPR analysis. The method, boiled down: as §2

Where only a bound is given, the exact number is not on record here.

On to `O=C(Nc1ccc(Cl)c(-c2nnc3c(Cl)cccn23)c1)c1c(F)cccc1Cl`, for which the IC50 (as a rule, the midpoint of a concentration-inhibition curve) in assay [1] was over 100 µM; in [2], over 10 µM; in [3], over 100 µM; in assay [4], over 100 µM; in [5], over 100 µM; in assay [6], 72.3 µM. Further, the 50% inhibitory concentration (IC50) in [7] is over 100 µM; in assay [8] it was 57.6 µM; in [9] it was over 100 µM.
In the case of `O=C(Nc1ccc(Cl)c(-c2nnc3c(Cl)cccn23)c1)c1ccccc1`, the IC50 in assay [1] is over 100 µM; in assay [2], 0.77 µM; in assay [3] it was over 100 µM; in assay [4] it was 67.6 µM; in assay [5], 58.2 µM; in assay [6], 76.9 µM. Besides, the half-maximal inhibitory concentration (IC50) in assay [7] was over 100 µM; in assay [8], over 100 µM; in assay [9], 73.5 µM.
Consider `O=C(Nc1ccc(Cl)c(-c2nnc3c(Cl)cccn23)c1)c1ccc(F)cc1Cl`, for which the IC50 in assay [1] was over 100 µM; in [2], 8.22 µM; in assay [3], over 100 µM; in assay [4], over 100 µM; in assay [5], 75 µM; in [6] it was over 100 µM. In addition, the IC50 in [7], in [8] and in assay [9] was over 100 µM in each case.
Turning to `Cc1cc(Cl)ccc1C(=O)Nc1ccc(Cl)c(-c2nnc3c(Cl)cccn23)c1`, the IC50 in [1] is over 100 µM; in assay [2], over 10 µM; in assay [3], over 100 µM; in assay [4], over 100 µM; in [5] it was over 100 µM; in assay [6] it was over 100 µM. Moreover, the half-maximal inhibitory concentration (IC50) is over 100 µM in assay [7], 34.3 µM in assay [8] and over 100 µM in assay [9].
On to `O=C(Nc1ccc(Cl)c(-c2nnc3c(Cl)cccn23)c1)c1ccon1`, for which the IC50 in assay [1] was over 100 µM; in assay [2], over 10 µM; in assay [3] it was over 100 µM; in assay [4], over 100 µM; in assay [5], over 100 µM; in assay [6] it was 42.7 µM. Also, the IC50 in [7], in [8] and in assay [9] was over 100 µM in each case.
Take `CS(=O)(=O)c1ccc(C(=O)Nc2ccc(Cl)c(-c3nnc4c(Cl)cccn34)c2)c(Cl)c1`: the IC50 in assay [1] is over 100 µM; in assay [2] it was 4.27 µM; in assay [3], over 100 µM; in assay [4] it was over 100 µM; in assay [5], 37.2 µM; in assay [6], over 100 µM. Also, the figures for the IC50 in assay [7], in [8] and in assay [9] were over 100 µM, over 100 µM and 44.6 µM, respectively.
For the compound `O=C(Nc1ccc(Cl)c(-c2nnc3c(Cl)cccn23)c1)c1ccccn1`, the IC50 in assay [1] is 75.5 µM; in assay [2], 1.08 µM; in [3] it was over 100 µM; in assay [4], over 100 µM; in assay [5] it was 92 µM; in assay [6] it was over 100 µM. Also, the IC50 in assay [7] was 96.4 µM; in assay [8] it was over 100 µM; in assay [9], 79 µM.
With `O=C(Nc1ccc(Cl)c(-c2nnc3c(Cl)cccn23)c1)c1ccc(C(F)(F)F)nc1Cl`, the half-maximal inhibitory concentration (IC50) in assay [1] is 86.3 µM; in assay [2], 0.093 µM; in assay [3], 87.6 µM; in [4] it was 48.3 µM; in assay [5], over 100 µM; in [6] it was 46.8 µM. Moreover, the half-maximal inhibitory concentration (IC50) in [7] was over 100 µM; in [8], 46 µM; in [9], over 100 µM. Further, the Kd (usually the constant that tells how readily two partners part at equilibrium) in assay [10] worked out at 0.0106 µM. Moreover, in assay [11], the KA was found to be 9.43 ×10⁷ /M. Moreover, the Kdiss in assay [12] came out at 0.00275 ×10⁻³ /s. Besides, in assay [13], the Rmax was found to be 8.44 RU. The Ka in [14] was found to be 260 M⁻¹ s⁻¹.
For `O=C(Nc1ccc(Cl)c(-c2nnc3c(Cl)cccn23)c1)c1ccc(C(F)(F)F)cc1Cl`, the half-maximal inhibitory concentration (IC50) in assay [1] was over 100 µM; in assay [2] it was 5.2 µM; in assay [3], over 100 µM; in [4], over 100 µM; in assay [5], over 100 µM; in assay [6], over 100 µM. Besides, the figures for the 50% inhibitory concentration (IC50) in [7], in assay [8] and in assay [9] were 81.6 µM, over 100 µM and over 100 µM, respectively.
`O=C(Nc1ccc(Cl)c(-c2nnc3c(Cl)cccn23)c1)c1cccnc1`: the half-inhibitory concentration (IC50) is over 100 µM in [1]; over 10 µM in assay [2]; over 100 µM in [3]; over 100 µM in assay [4]; over 100 µM in assay [5]; over 100 µM in assay [6]. For the same compound, the IC50 in assay [7], in [8] and in assay [9] was over 100 µM in each case.
Consider `CS(=O)(=O)c1cccc(C(=O)Nc2ccc(Cl)c(-c3nnc4c(Cl)cccn34)c2)c1`, for which the IC50 is 86.4 µM in assay [1]; 2.98 µM in assay [2]; over 100 µM in [3]; over 100 µM in assay [4]; over 100 µM in assay [5]; over 100 µM in assay [6]. The results for the half-inhibitory concentration (IC50) in [7], in assay [8] and in assay [9] were 88.9 µM, over 100 µM and over 100 µM, respectively.
As to `CS(=O)(=O)c1ccc(C(=O)Nc2ccc(Cl)c(-c3nnc4c(Cl)cccn34)c2)cc1`, the concentration for half-maximal inhibition (IC50) in assay [1] is over 100 µM; in assay [2] it was 1.77 µM; in assay [3], over 100 µM; in [4], over 100 µM; in assay [5] it was over 100 µM; in [6], over 100 µM. Besides, the IC50 is 94.2 µM in assay [7], over 100 µM in [8] and over 100 µM in assay [9].
Consider `O=C(Nc1ccc(Cl)c(-c2nnc3c(Cl)cccn23)c1)c1ccc(Cl)cc1Cl`, for which the half-inhibitory concentration (IC50) was over 100 µM in [1]; 0.285 µM in [2]; over 100 µM in assay [3]; 84.8 µM in assay [4]; over 100 µM in assay [5]; 61.3 µM in assay [6]. Besides, the figures for the IC50 in assay [7], in [8] and in assay [9] were 78.2 µM, 21.6 µM and over 100 µM, respectively.
As for `O=C(Nc1ccc(Cl)c(-c2nnc3c(Cl)cccn23)c1)c1ccccc1Cl`, the half-inhibitory concentration (IC50) in assay [1] is over 100 µM; in assay [2], 0.727 µM; in assay [3] it was 83.8 µM; in assay [4], over 100 µM; in assay [5], 59.9 µM; in assay [6], over 100 µM. Besides, the IC50 is 92.2 µM in [7], over 100 µM in [8] and over 100 µM in [9].
Turning to `O=C(Nc1ccc(Cl)c(-c2nnc3c(Cl)cccn23)c1)c1cccnc1Cl`, the IC50 in assay [1] is 87.5 µM; in assay [2], over 10 µM; in assay [3] it was over 100 µM; in assay [4] it was over 100 µM; in [5], 89.7 µM; in [6], 35.8 µM. Further, the IC50 in [7], in assay [8] and in assay [9] was over 100 µM throughout.
With `O=C(Nc1ccc(Cl)c(-c2nnc3c(Cl)cccn23)c1)c1ccc(C(F)(F)F)cc1F`, the IC50 is 61.9 µM in assay [1]; 0.096 µM in assay [2]; 70.8 µM in assay [3]; 41.2 µM in assay [4]; over 100 µM in assay [5]; over 100 µM in assay [6]. For the same compound, the figures for the concentration for half-maximal inhibition (IC50) in assay [7], in assay [8] and in [9] were 62.8 µM, 22.3 µM and over 100 µM, respectively. Moreover, in [10], the Kd came to 13.6 µM. In addition, the KA in [11] turned out to be 7.35 ×10⁴ /M. Further, the Kdiss in assay [12] is 1.51 ×10⁻³ /s. Further, the Rmax in assay [13] is 49.2 RU. For the same compound, in assay [14], the Ka was determined as 111 M⁻¹ s⁻¹.
Take `Cc1nc(C(=O)Nc2ccc(Cl)c(-c3nnc4c(Cl)cccn34)c2)cs1`: the half-maximal inhibitory concentration (IC50) in assay [1] was 79.8 µM; in assay [2] it was over 10 µM; in assay [3] it was over 100 µM; in [4] it was over 100 µM; in assay [5] it was over 100 µM; in assay [6], over 100 µM. For the same compound, the concentration for half-maximal inhibition (IC50) in assay [7] is over 100 µM; in assay [8], over 100 µM; in assay [9] it was 74.3 µM.
With `O=C(Nc1ccc(Cl)c(-c2nnc3c(Cl)cccn23)c1)c1ccc(Cl)cc1`, the IC50 in [1] was over 100 µM; in [2] it was 2.73 µM; in assay [3], over 100 µM; in assay [4], over 100 µM; in assay [5], over 100 µM; in assay [6], 73.6 µM. For the same compound, the half-inhibitory concentration (IC50) in assay [7] is 58.4 µM; in assay [8], over 100 µM; in assay [9], over 100 µM.
